According to ChEMBL document CHEMBL1125479, “Methoxytetrahydropyrans. A new series of selective and orally potent 5-lipoxygenase inhibitors” (J Med Chem, 1992):
Values joined by “and” are separate entries in the source; they are usually repeats but may differ in a detail not shown here. Equal entries are not always repeated.

Legend:
[1] = biological target: T1, Polyunsaturated fatty acid 5-lipoxygenase (Homo sapiens, UniProt P09917); assay: In vitro inhibition of leukotriene B4 synthesis in human whole blood by inhibiting 5-lipoxygenase; format: tissue-based
T1 sequence (P09917 whole entry): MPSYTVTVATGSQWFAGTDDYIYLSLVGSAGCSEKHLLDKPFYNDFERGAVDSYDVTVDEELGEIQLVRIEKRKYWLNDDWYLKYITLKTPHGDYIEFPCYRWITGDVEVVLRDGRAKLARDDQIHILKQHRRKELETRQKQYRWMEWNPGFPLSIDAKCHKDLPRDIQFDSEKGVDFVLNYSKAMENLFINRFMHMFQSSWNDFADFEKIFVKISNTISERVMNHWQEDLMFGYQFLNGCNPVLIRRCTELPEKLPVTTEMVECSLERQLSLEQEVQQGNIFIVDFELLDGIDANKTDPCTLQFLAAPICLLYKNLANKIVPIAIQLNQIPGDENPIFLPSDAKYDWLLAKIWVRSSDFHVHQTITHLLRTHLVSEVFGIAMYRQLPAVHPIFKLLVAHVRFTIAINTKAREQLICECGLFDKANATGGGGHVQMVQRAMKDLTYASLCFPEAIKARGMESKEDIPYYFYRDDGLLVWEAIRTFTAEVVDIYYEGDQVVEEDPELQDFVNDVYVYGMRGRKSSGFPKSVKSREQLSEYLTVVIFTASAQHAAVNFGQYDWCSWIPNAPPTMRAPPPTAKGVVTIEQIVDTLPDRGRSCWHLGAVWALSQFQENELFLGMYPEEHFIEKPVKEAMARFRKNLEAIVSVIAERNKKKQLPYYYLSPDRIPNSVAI
Summary of the method: (§1)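 Heparinized human whole blood preincubated with compound, then stimulated with calcium ionophore A23187; LTB4 (5-LPO product) and TxB2 (cyclooxygenase product) generation measured.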

Rattus norvegicus [2] = assay: Ex vivo potency in for eicosanoid generation in inflammatory exudate of rat 3 hr after peroral administration; format: functional; details: po
Summary of the method: (§2)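 Male Alderley Park rats (130-150 g) given a subcutaneous air pouch (20 mL sterile air under halothane, reinflated with 10 mL 3 days later). After a further 3 days, oral dosing (DMSO solution in 0.5% HPMC/0.1% polysorbate 80, 1 mL/kg) or vehicle, then 1 mL of 1% zymosan in saline into the pouch.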

Homo sapiens = organism: Homo sapiens; assay: In vitro inhibition of leukotriene B4 in human whole blood; format: functional; summary of the method: as §1
[3] = Aqueous solubility was determined; format: physicochemical; details: buffer
Rattus norvegicus [4] = assay: Ex vivo potency in rat blood for eicosanoid generation 1 hr after peroral administration; format: functional; details: po
Summary of the method: (§3)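 Rats dosed orally (1 mL/kg) with compound dissolved in DMSO and suspended in 0.5% (hydroxypropyl)methylcellulose with 0.1% polysorbate 80; controls got vehicle.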

[5] = Logarithm of partition coefficient was determined; format: physicochemical; details: octanol/water
Rattus norvegicus [6] = assay: Ex vivo potency in rat blood for eicosanoid generation 3 hr after peroral administration; format: functional; details: po; summary of the method: as §3
[7] = biological target: T1, Polyunsaturated fatty acid 5-lipoxygenase; assay: In vitro inhibition of leukotriene B4 synthesis in human whole blood by inhibiting 5-LPO (5-lipoxygenase); format: tissue-based; summary of the method: as §1
Rattus norvegicus [8] = assay: Compound was tested for the generation of eicosanoid in inflammatory exudate after 3 hr peroral administration; format: functional; details: po; summary of the method: as §2
Rattus norvegicus [9] = assay: Ex vivo potency against rat blood after 1 hr peroral administration; format: functional; details: po, 3 h, in the assay text read “after 3 hr” for “after 1 hr”; summary of the method: as §3
Mus musculus = organism: Mus musculus; assay: In vitro inhibitory activity against leukotriene synthesis in mouse macrophages; format: functional
Rattus norvegicus [10] = assay: Ex vivo potency against rat blood after 3 hr peroral administration; format: functional; details: po; summary of the method: as §3
[11] = In vitro inhibition of thromboxane B2 in human whole blood Value; format: tissue-based; summary of the method: as §1

SMILES | IC50 [1] | ED50 (Rattus norvegicus [2]) [mg/kg] | also measured
CCC(OC)(c1ccc(OCc2ccc3ccccc3c2)cc1)c1nccs1 (stereo not given) | 40000 nM | – | –
COC1(c2cc(F)cc(OCc3ccc4c(c3)oc(=O)n4C)c2)CCOCC1 | 200 nM | > 1.5 | –
COC1(c2cccc(OCc3ccc4ccccc4c3)c2)CCCOC1 (stereo not given) | 1700 nM | – | IC50 (Homo sapiens): 2800 nM
COC1(c2cc(F)cc(OCc3ccc4nccnc4c3)c2)CCOCC1 | – | 30 | Delta logS [3]: 1.8; ED50 (Rattus norvegicus [4]): 30 mg/kg; delta Log P [5]: -1.8
COC1(c2cc(F)cc(OCc3ccc4c(c3)n(C)c(=O)n4C)c2)CCOCC1 | 80 nM | 1.5 | Delta logS [3]: 1; delta Log P [5]: -1.7
COC1(c2cccc(OCc3ccc4ccccc4c3)c2)CCCCOC1 (stereo not given) | 2500 nM | – | –
COC1(c2cccc(OCC#Cc3ccccc3)c2)CCOCC1 | 70 nM | – | –
COC1(c2cccc(OCc3ccc4c(ccc(=O)n4C)c3)c2)CCOCC1 | – | 3 | Delta logS [3]: 1.8; ED50 (Rattus norvegicus [6]): 1.5 mg/kg; delta Log P [5]: -2
CCC(OC)(c1cccc(OCC#Cc2ccccc2)c1)c1nccs1 (stereo not given) | 900 nM and 1000 nM | – | –
COC1(c2cccc(OCc3ccc4ccc(=O)n(C)c4c3)c2)CCOCC1 | 200 nM | – | ED50 (Rattus norvegicus [6]): > 3 mg/kg
COC1(c2cc(F)cc(OCc3ccc4c(c3)sc(=O)n4C)c2)CCOCC1 | 40 nM | 1.5 | Delta logS [3]: 0.8; delta Log P [5]: -1.2
COC1(c2cccc(OCc3ccc4ccccc4c3)c2)CCCOCC1 (stereo not given) | 200 nM | – | –
COC1(c2cccc(OCC#Cc3ccccn3)c2)CCOCC1 | 400 nM | – | ED50 (Rattus norvegicus [4]): 100 mg/kg
COC1(c2cccc(OCc3cccc4c3ccc(=O)n4C)c2)CCOCC1 | 1300 nM | – | ED50 (Rattus norvegicus [6]): > 3 mg/kg
CC(C)c1ccc2c(c1)c(SC(C)(C)C)c(CC(C)(C)C(=O)[O-])n2Cc1ccc(Cl)cc1.[Na+] | – | – | IC50 [7]: 1100 nM; ED50 (Rattus norvegicus [8]): 2 mg/kg; ED50 (Rattus norvegicus [9]): 3 mg/kg
COC1(c2cccc(OCc3ccc4ccccc4c3)c2)CC[S+]([O-])CC1 (stereo not given) | 4200 nM | – | –
COC1(c2cccc(OCc3ccc4ccccc4c3)c2)CCSCC1 | 400 nM | – | IC50 (Homo sapiens): 400 nM
COC1(c2cccc(OCc3ccc4ccccc4c3)c2)CCN(C)CC1 | > 40000 nM | – | –
COC(C)(c1cccc(OCc2ccc3ccccc3c2)c1)c1nccs1 (stereo not given) | 500 nM | – | –
COC1(c2cccc(OCc3ccc4ccccc4c3)c2)CCC(=O)CC1 | 3400 nM | – | –

SMILES | IC50 [1] | ED50 (Rattus norvegicus [2]) [mg/kg] | also measured
COC1(c2cc(F)cc(OCc3cc4ccccc4n(C)c3=O)c2)CCOCC1 | 400 nM | > 1.5 | –
COC(C)(c1nccs1)c1cccc(OCc2ccc3ccccc3c2)c1C (stereo not given) | – | – | IC50 (Homo sapiens): 1000 nM
COC1(c2ccc(OCc3ccc4ccccc4c3)cc2)CCOCC1 | 19000 nM | – | –
COC1(c2cccc(OCc3ccc4ccccc4c3)c2)CCS(=O)(=O)CC1 | 10600 nM | – | –
CCOC(C)=O.COC1(c2cc(F)cc(OCc3ncc4ccccc4n3)c2)CCOCC1 | 200 nM | – | Delta logS [3]: 1.9; ED50 (Rattus norvegicus [4]): > 10 mg/kg; delta Log P [5]: -1.9
COC1(c2cccc(OCc3ccc4ccccc4c3)c2C)CCOCC1 | 600 nM | – | –
COC1(c2cc(OCc3ccc4ccccc4c3)ccc2C)CCOCC1 | 40000 nM | – | –
COC1(c2cccc(OCc3ccc4ccccc4c3)c2)CCCCC1 | 2600 nM | – | –
COC1(c2cccc(OCc3ccc4ccccc4c3)c2)CCOC1 (stereo not given) | 700 nM | – | –
COC1(c2cc(F)cc(OCc3ccc4nc(O)ccc4c3)c2)CCOCC1 | 600 nM | – | ED50 (Rattus norvegicus [6]): > 3 mg/kg
COC1(c2cccc(OCc3ccc4ccccc4c3)c2)CCOCC1 | 70 nM | 10 | ED50 (Rattus norvegicus [4]): 5 mg/kg; ED50 (Rattus norvegicus [6]): 10 mg/kg; IC50 (Mus musculus): 0.5 nM
COC1(c2cc(F)cc(OCc3ccc4c(=O)n(C)ccc4c3)c2)CCOCC1 | 200 nM | > 1.5 | –
COC1(c2cc(F)cc(OCc3ccc4c(c3)C(C)(C)C(=O)N4C)c2)CCOCC1 | 80 nM | > 1.5 | –
CCOC(C)=O.COC1(c2cc(F)cc(OCc3cc4ccccc4nc3O)c2)CCOCC1 | – | – | ED50 (Rattus norvegicus [4]): > 100 mg/kg
COC1(c2cccc(OCc3ccc4ccccc4c3)c2)COC1 | 2500 nM | – | –
COC1(c2cc(F)cc(OCc3ccc4oc(=O)ccc4c3)c2)CCOCC1 | – | – | IC50 [7]: 300 nM; ED50 (Rattus norvegicus [10]): > 3 mg/kg
COC1(c2cc(F)cc(OCc3ccc4ncncc4c3)c2)CCOCC1 | 200 nM | – | Delta logS [3]: 1.5; ED50 (Rattus norvegicus [4]): > 100 mg/kg; delta Log P [5]: -2.1
COC1(c2cc(F)cc(OCc3ccc4c(c3)ncc(=O)n4C)c2)CCOCC1 | 50 nM | 1.5 | Delta logS [3]: 1.8; delta Log P [5]: -2.3
COC1(c2cc(F)cc(OCc3ccc4c(ccc(=O)n4C)c3)c2)CCOCC1 [ZD-2138] | 20 nM | 0.3 | Delta logS [3]: 0.9; ED50 (Rattus norvegicus [4]): 1 mg/kg; IC50 [11]: > 500000 nM; ED50 (Rattus norvegicus [6]): 0.9 mg/kg; delta Log P [5]: -1.7
CC(c1cc2ccccc2s1)N(O)C(N)=O (stereo not given) [ZILEUTON] | – | 3 | IC50 [11]: 40000 nM
